# Screening data from PubChem BioAssay.
# Rows were chosen to be rich in hits. Some 3.5% of all compounds tested hit in one or more screens of this group.
# RGS4 act = RGS4 potentiators or activators, primary screen, cell-based, HEK293 M3R inducible RGS4, calcium flux; B-score at 10 µM; carbachol calcium flux Fluo4; hits give low values; 310,000 tested, 0.92% active;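 active means B-score of the integrated calcium signal more than 4 SD below the library mean, with starting fluorescence not abnormally high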;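 further: negative B-score means reduced calcium response which marks RGS4 activation or potentiation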
#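 test system = M3R-expressing HEK293 line, RGS4 induced by doxycycline | probe or stimulus = carbachol at ECmax as muscarinic agonist stimulus | timing = dye loading 30 min 37 °C, buffer rest 30 min RT | signal = calcium dye Fluo4 fluorescence | evaluation = B score from integrated fluorescence ratio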
# MrgX1 ag = agonists of human MrgX1 receptor, primary screen, HEK293 cells, Fluo-4 calcium flux. Mas-related G-protein coupled receptor member X1 (Homo sapiens), Q96LB2. Fluo-4 calcium fluorescence, agonist mode; hits give high values. B-score at 10 µM. 310,000 tested, 0.44% active. AID 588627, 2011;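 active means calcium response B-score plate-corrected fluorescence ratio at least 3 library SD, with starting fluorescence B-score inside 5 SD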
# Target sequence (Q96LB2 whole entry, looked up): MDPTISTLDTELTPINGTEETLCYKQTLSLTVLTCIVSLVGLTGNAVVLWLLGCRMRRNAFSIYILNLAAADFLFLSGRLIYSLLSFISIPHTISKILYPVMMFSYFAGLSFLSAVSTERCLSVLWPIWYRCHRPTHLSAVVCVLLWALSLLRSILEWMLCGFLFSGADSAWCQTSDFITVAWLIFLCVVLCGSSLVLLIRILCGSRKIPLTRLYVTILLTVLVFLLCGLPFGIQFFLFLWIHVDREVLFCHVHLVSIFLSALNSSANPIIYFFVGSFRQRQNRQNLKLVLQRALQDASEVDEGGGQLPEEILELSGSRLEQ
#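 System – MrgX1-expressing HEK293 cells · Incubation – cells plated overnight, dye loaded 0.5 h 37 °C, 0.5 h room temperature · Technique – kinetic Fluo-4 NW fluorescence of intracellular calcium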
# RGS4 block = RGS4 inhibitors, primary screen, cell-based, HEK293 M3R inducible RGS4, calcium flux | Regulator of G-protein signaling 4 (Homo sapiens), P49798 | Fluo-4 calcium flux; hits give high values; triggered by carbachol at its EC20 | B-score at 10 µM | 310,000 tested, 0.45% active | AID 463165, 2010;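 active means B-score, a plate-corrected calcium signal, over three deviations above library mean, with baseline fluorescence within five deviations of library mean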;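 further: RGS4 expression induced by doxycycline in cells with stable M3 receptor; B-score is computed from the integrated fluorescence ratio over baseline after carbachol; higher B-score means a larger calcium signal and so more RGS4 inhibition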
# MrgX1 allo act = positive allosteric modulators of MrgX1, primary screen, HEK293 cells, Fluo-4 calcium flux; 310,000 tested, 0.63% active; B-score at 10 µM; FDSS; hits give high values; Mas-related G-protein coupled receptor member X1 (Homo sapiens), Q96LB2;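 active means plate-corrected calcium response at least 3 library SD above typical, normal starting fluorescence, not activating the receptor alone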;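 further: compound read alongside a low EC10 to EC30 dose of BAM8-22 agonist; peak minus trough fluorescence over baseline measured at the second addition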
# MrgX1 antag = antagonists of human MrgX1 receptor, primary screen, HEK293 cells, Fluo-4 calcium flux | B-score at 10 µM | BAM8-22 antagonism; hits give low values | 310,000 tested, 1.3% active | AID 588676, 2011;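 active means calcium-response B-score plate-corrected more than 3 library SD below zero, starting fluorescence within 5 deviations, no agonist response on first addition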;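 further: peak minus trough fluorescence over baseline after final BAM8-22 challenge near maximal dose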
# MrgX1 allo conf = MrgX1 positive allosteric modulators, duplicate retest, confirmation, HEK293 cells, Fluo-4 calcium flux; shares compounds with MrgX1 allo act; activation (ratio percentage), % at 10 µM; Fluo-4 calcium fluorescence, FDSS; 1,200 tested, 13% active; AID 602413, 2012;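 active means ratio at least 3 SD above the weak peptide control, stable starting fluorescence, no direct agonism earlier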;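 further: compound followed by low BAM8-22 agonist challenge near EC20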
# HEK293 Ca flux = nonspecific calcium signal in parental HEK293, confirmation, counter-screen for MrgX1 antagonist project, parental HEK293 cells, Fluo-4 calcium flux; shares compounds with MrgX1 antag; Fluo-4 calcium fluorescence, FDSS; fluorescence ratio F(max-min)/F0 at 10 µM; 4,000 tested, 2% active; AID 624111, 2012;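 active means duplicate-averaged calcium fluorescence ratio at least three times the standard deviation of buffer wells, a nonspecific response in parental cells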
# HEK293 Ca counter = calcium response in parental HEK293 cells, primary screen, counter-screen for MrgX1 allosteric activator project, cell-based, Fluo-4 calcium flux, duplicate; shares compounds with MrgX1 antag; Fluo-4 fluorescence ratio; hits give high values; fluorescence ratio F(max-min)/F0 at 10 µM; 4,000 tested, 0.4% active;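 active means calcium fluorescence ratio, averaged over duplicates, at least 3 SD of the buffer-well ratio, meaning a nonspecific response in receptor-free cells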;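 further: untransfected parental HEK293 lacking MrgX1 used as counterscreen for MrgX1 allosteric activators; fluorescence change taken during the second addition on a kinetic imager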
# HEK293 Ca cntr2 = calcium response in parental HEK293 cells, primary screen, counter-screen for MrgX1 agonist project, cell-based, Fluo-4 calcium flux, duplicate, agonist mode. fluorescence ratio F(max-min)/F0 at 10 µM. shares compounds with MrgX1 antag. 4,000 tested, 8.7% active. Fluo-4 calcium fluorescence (FDSS); hits give high values. AID 624115, 2012;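 active means calcium fluorescence ratio at least three times the spread of buffer wells, meaning a non-specific response in parental cells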
# Active calls of the source: *; i = inactive; . = no result given.
SMILES,RGS4 act,MrgX1 ag,RGS4 block,MrgX1 allo act,MrgX1 antag,MrgX1 allo conf,HEK293 Ca flux,HEK293 Ca counter,HEK293 Ca cntr2
Cc1cc(C)c(NC(=O)CNC(=O)COC(=O)C2CCN(c3ccc(C(F)(F)F)cn3)CC2)c(C)c1,i,i,i,7*,i,i,i,i,i
CC1C(=O)N(Cc2ccccc2F)c2ccccc2N1C(=O)c1c(F)cccc1F (stereo not drawn),i,i,i,9*,i,i,i,i,i
C=C1CC[C@@]23CC[C@]4(C)[C@@](OC2=O)([C@@H]3C1)[C@H]1O[C@H]1C1[C@@]2(C)CC[C@H](O)C(C)(C)C2CC[C@]14C (stereo partly drawn),.,i,.,i,i,.,.,.,.
CC12CCC(C)(c3nc4ccccc4nc31)C2(C)C,i,i,i,6.9*,i,i,i,i,i
COc1ccc2[nH]c3c(=O)n(Cc4ccc(C(=O)N5CCCC5)cc4)c(=S)[nH]c3c2c1,i,i,i,i,i,.,.,.,.
Cc1ccc(NNC(=O)Nc2ccc(Cl)cc2)nn1,i,i,i,i,i,.,.,.,.
CN=C(Nc1cc(C)nn1CCC#N)c1ccccc1,i,i,i,i,i,.,.,.,.
O=C(NN1CCOCC1)C12CC3CC(CC(C3)C1)C2,i,i,i,i,i,.,.,.,.
c1nc(N2CCOCC2)c2c3c(sc2n1)CCCC3,i,i,i,i,i,.,.,.,.
COC(=O)c1ccccc1NC(=O)CSc1nc2cccnc2n1C,i,i,i,i,i,.,.,.,.
CCOC(=O)C1C(=O)NC(c2ccccc2)=NC1c1ccc(OC)cc1 (stereo not drawn),i,i,i,12*,i,i,i,i,i
CCN(CC(=O)Nc1c(F)cccc1F)C(=O)c1ccc(C(F)(F)F)cc1,i,i,i,8.1*,i,i,i,i,i
O=C(O)CCC(=O)NNC(=O)COc1cccc(Cl)c1,i,i,i,i,i,.,.,.,.
CCCNC(=O)CN1CCC(c2nc3ccccc3[nH]2)CC1,i,i,i,12*,i,i,i,i,i
COc1ccc(OCC(=O)N/N=C/c2ccc(OC)c(OC)c2C(=O)O)cc1,i,i,i,i,i,.,.,.,.
C[C@@H]1CN(C2CCN(Cc3nc(C(c4ccccc4)c4ccccc4)no3)CC2)C[C@H](C)O1,i,i,i,i,i,.,.,.,.
Cc1ccc(NC(=S)NCC2CCN(C(C)c3ccccc3)C2)cc1 (stereo not drawn),i,i,i,22*,i,i,i,i,i
O=C(NC12CC3CC(CC(C3)C1)C2)c1ccc(-c2ccccc2Cl)o1,i,i,i,6.7*,i,i,i,i,i
COc1cc(C)c(NC(c2ccccc2)c2ccccc2)cc1OC,i,i,i,8.7*,i,i,i,i,i
Cc1cccc2sc(NS(=O)(=O)c3ccccc3)nc12,i,i,i,8.3*,i,i,i,i,i
COc1ccccc1NC(=O)CSc1nc(=O)n(Cc2ccncc2)c2c1CCCC2,i,i,i,i,i,.,.,.,.
